The text below walks through data of ChEMBL document CHEMBL2010644, “Evaluation and discovery of novel synthetic chalcone derivatives as anti-inflammatory agents” (J Med Chem, 2011).

Calls of active or inactive are those of the source. No cut-off for these calls is given here.

The test system of data set [1] is RAW264.7. Kind of data set: Antiinflammatory activity in mouse RAW264.7 cells assessed as inhibition of LPS-induced TNFalpha production at 10 uM incubated for 2 hrs prior to LPS-challenge measured after 22 hrs by ELISA. Type of data set: functional, cell-based. In a few lines:
(§1)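 RAW264.7 cells grown in DMEM with 10% FBS at 37 °C, 5% CO2, plated at 1.2 × 10^6/plate overnight. Compound pretreatment 2 h (screen at 10 μM; dose-response at 2.5, 5.0, 10 μM), then LPS 0.5 μg/mL for 22 h. Medium TNF-α or IL-6 measured by ELISA, normalized to cell protein, expressed as % of LPS control; IC50 derived from dose series.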
Background: An ELISA detects its analyte on a solid surface through an enzyme-linked reagent.

For data set [2], the system named is RAW264.7. Kind of data set: Antiinflammatory activity in mouse RAW264.7 cells assessed as inhibition of LPS-induced IL6 production at 10 uM incubated for 2 hrs prior to LPS-challenge measured after 22 hrs by ELISA. Type of data set: functional, cell-based. In a few lines:
as §1

Data set [3] has as its system Peritoneal macrophage cell. In words: Antiinflammatory activity in ICR mouse primary peritoneal macrophages assessed as downregulation of LPS-induced COX-2 mRNA expression at 10 uM incubated for 2 hrs prior to LPS-challenge measured after 6 hrs by RT-qPCR analysis. Format: functional, cell-based. In a few lines:
(§2)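 Macrophages pretreated 2 h with compound at 10 μM or vehicle, then LPS 0.5 μg/mL for 6 h. mRNA of TNF-α, IL-6, COX-2, IL-1β and IL-12 quantified by RT-qPCR, normalized to β-actin mRNA and expressed as ratio to DMSO. Mean ± SD of four to seven independent experiments.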
For orientation: In qPCR the cycle at which signal appears reflects the starting amount.

In data set [4] the test system is Peritoneal macrophage cell. In words: Antiinflammatory activity in ICR mouse primary peritoneal macrophages assessed as downregulation of LPS-induced IL-1beta mRNA expression at 10 uM incubated for 2 hrs prior to LPS-challenge measured after 6 hrs by RT-qPCR analysis. Type of data set: functional, cell-based. In a few lines: as §2
In data set [5] the test system is Peritoneal macrophage cell. Kind of data set: Antiinflammatory activity in ICR mouse primary peritoneal macrophages assessed as downregulation of LPS-induced IL-12 mRNA expression at 10 uM incubated for 2 hrs prior to LPS-challenge measured after 6 hrs by RT-qPCR analysis. Format: functional, cell-based. In a few lines:
as §2

For data set [6], the species on record is Mus musculus. In words: Inhibition of LPS-induced ERK phosphorylation in ICR mouse primary peritoneal macrophages at 10 uM incubated for 2 hrs prior to LPS-challenge measured after 1 hr by Western blot analysis. In outline:
(§3)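 Cells pretreated 2 h with DMSO or compound (10 μM in the single-concentration set; 2.5, 5.0, 10, 20 μM in the dose series), then LPS 0.5 μg/mL for 1 h. p-ERK, ERK, p-p38 and p38 detected by Western blot with actin loading control; optical density ratio reported. Mean ± SE, three independent experiments.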
A general note: A western blot detects proteins with antibodies after separation by electrophoresis.

Data set [7] deals with T1, MAP kinase p38 (Mus musculus) (UniProt P47811+O08911+Q9WUI1+Q9Z1B7). Kind of data set: Inhibition of LPS-induced p38 phosphorylation in ICR mouse primary peritoneal macrophages at 10 uM incubated for 2 hrs prior to LPS-challenge measured after 1 hr by Western blot analysis. In a few lines: as §3
In data set [8] the test system is Peritoneal macrophage cell. In words: Antiinflammatory activity in ICR mouse primary peritoneal macrophages assessed as downregulation of high glucose-induced TNFalpha mRNA expression at 10 uM incubated for 2 hrs prior to high glucose-challenge measured after 3 hrs by RT-qPCR analysis. Format: functional, cell-based. In a few lines: (§4)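 Peritoneal macrophages (1 × 10^6) pretreated with compound (10 μM) or DMSO for 2 h, then high glucose (25 mM) for 3 h. Low-glucose reference cells kept in RPMI-1640 with 5.5 mM glucose. TNF-α, IL-1β, IL-6 and IL-12 mRNA measured by RT-qPCR on whole-cell RNA. Mean ± SEM, three independent experiments run in duplicate.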

For data set [9], the system named is Peritoneal macrophage cell. Kind of data set: Antiinflammatory activity in ICR mouse primary peritoneal macrophages assessed as downregulation of high glucose-induced IL1beta mRNA expression at 10 uM incubated for 2 hrs prior to high glucose-challenge measured after 3 hrs by RT-qPCR analysis. Format: functional, cell-based. In a few lines: as §4
Data set [10] deals with Peritoneal macrophage cell. In words: Antiinflammatory activity in ICR mouse primary peritoneal macrophages assessed as downregulation of high glucose-induced IL12 mRNA expression at 10 uM incubated for 2 hrs prior to high glucose-challenge measured after 3 hrs by RT-qPCR analysis. Format: functional, cell-based. In a few lines:
as §4

Data set [11] deals with Peritoneal macrophage cell. Kind of data set: Antiinflammatory activity in ICR mouse primary peritoneal macrophages assessed as downregulation of high glucose-induced IL6 mRNA expression at 10 uM incubated for 2 hrs prior to high glucose-challenge measured after 3 hrs by RT-qPCR analysis. Format: functional, cell-based. In outline: as §4
The subject of data set [12] is RAW264.7. In words: Antiinflammatory activity in mouse RAW264.7 cells assessed as inhibition of LPS-induced IL6 production incubated for 2 hrs prior to LPS-challenge measured after 22 hrs by ELISA. Type of data set: functional, cell-based. In a few lines:
as §1

Data set [13] deals with RAW264.7. In words: Antiinflammatory activity in mouse RAW264.7 cells assessed as inhibition of LPS-induced TNFalpha production incubated for 2 hrs prior to LPS-challenge measured after 22 hrs by ELISA. Format: functional, cell-based. In outline: as §1
Data set [14] relates to Peritoneal macrophage cell. In words: Antiinflammatory activity in ICR mouse primary peritoneal macrophages assessed as downregulation of LPS-induced TNF-alpha mRNA expression at 10 uM incubated for 2 hrs prior to LPS-challenge measured after 6 hrs by RT-qPCR analysis. Type of data set: functional, cell-based. In outline: as §2
The subject of data set [15] is Peritoneal macrophage cell. Kind of data set: Antiinflammatory activity in ICR mouse primary peritoneal macrophages assessed as downregulation of LPS-induced IL-6 mRNA expression at 10 uM incubated for 2 hrs prior to LPS-challenge measured after 6 hrs by RT-qPCR analysis. Type of data set: functional, cell-based. In a few lines:
as §2

The species named for data set [16] is Mus musculus. Kind of data set: Inhibition of JNK-induced NfkappaB p65 subunit translocation from cytoplasm to nucleus in LPS-stimulated ICR mouse primary peritoneal macrophages at 10 uM incubated for 2 hrs prior to LPS-challenge measured after 1 hr by fluorescence microscopy. In outline: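 Macrophages pretreated with DMSO or 10 μM compound for 2 h, stimulated with LPS 0.5 μg/mL for 1 h. Stained with anti-p65 and Cy3-conjugated secondary antibody, nuclei with DAPI. Imaged at 200× by fluorescence microscopy with red/blue overlay. Five independent experiments.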

The species named for data set [17] is Mus musculus. In words: Inhibition of JNK-induced IkappaBalpha degradation in LPS-stimulated ICR mouse primary peritoneal macrophages incubated for 2 hrs prior to LPS-challenge measured after 30 mins by Western blot analysis. In outline: (§5)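 Peritoneal macrophages pretreated with DMSO or compound (2.5, 5, 10 or 20 μM) for 2 h, then LPS 0.5 μg/mL for 30 min. Western blot of 40 μg lysate on 10% SDS-PAGE for IκBα (actin loading control) and p-JNK (JNK control); optical density normalized as percent of control. Mean ± SEM, three independent experiments.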

Data set [18] is filed under the species Mus musculus. Kind of data set: Inhibition of LPS-induced JNK phosphorylation in ICR mouse primary peritoneal macrophages incubated for 2 hrs prior to LPS-challenge measured after 30 mins by Western blot analysis. In a few lines: as §5
Data set [19] is filed under the species Mus musculus. In words: Inhibition of LPS-induced ERK phosphorylation in ICR mouse primary peritoneal macrophages incubated for 2 hrs prior to LPS-challenge measured after 1 hr by Western blot analysis. In a few lines:
as §3

For data set [20], the target named is T1, MAP kinase p38 (Mus musculus). In words: Inhibition of LPS-induced p38 phosphorylation in ICR mouse primary peritoneal macrophages incubated for 2 hrs prior to LPS-challenge measured after 1 hr by Western blot analysis. In outline: as §3
Data set [21] is filed under the species Mus musculus. In words: Inhibition of LPS-induced ERK phosphorylation in ICR mouse primary peritoneal macrophages at 20 uM incubated for 2 hrs prior to LPS-challenge measured after 1 hr by Western blot analysis. In outline:
as §3

Data set [22] concerns the target T1, MAP kinase p38 (Mus musculus). In words: Inhibition of LPS-induced p38 phosphorylation in ICR mouse primary peritoneal macrophages at 20 uM incubated for 2 hrs prior to LPS-challenge measured after 1 hr by Western blot analysis. In outline:
as §3

In data set [23] the test system is Mus musculus. Kind of data set: Antiinflammatory activity against LPS-induced inflammation in C57BL/6 mouse assessed as survival at 15 mg/kg, iv administered 15 mins prior to LPS-challenge after 7 days relative to vehicle treated control. Format: functional. In a few lines: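 Male B6 mice, 18−22 g, acclimatized ≥7 days. Compound at 2 mg/mL in macrogol 15 hydroxystearate solubilizer (5−10% final) with or without MCT (0.5−2% final), 200 μL iv at 15 mg/kg, 15 min before iv LPS 20 mg/kg. Vehicle controls got 10% solubilizer/2% MCT. Survival and body weight recorded every 12 h for 7 days; n = 10 per group.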

The test system of data set [24] is Mus musculus. Kind of data set: Toxicity in C57BL/6 mouse assessed as weight loss at 15 mg/kg, iv up to 60 hrs. Also on record: dose 15 mg/kg, route intravenous. The conditions noted are these: in vivo. Format: organism-based. In outline:
(§6)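 Male B6 mice (18−22 g) given compound at 15 mg/kg iv (2 mg/mL in macrogol 15 hydroxystearate 5−10% ± MCT 0.5−2%, 200 μL). LPS 20 mg/kg iv followed 15 min later. Vehicle controls received 10% solubilizer/2% MCT. Body weight recorded every 12 h for 7 days; n = 10 per group.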

Data set [25] relates to Mus musculus. In words: Toxicity in C57BL/6 mouse assessed as weight loss at 15 mg/kg, iv after 60 hrs. Type of data set: organism-based. Also on record: dose 15 mg/kg, route intravenous. To be noted: in vivo. In a few lines: as §6

Regarding `COc1ccc(C(=O)/C=C/c2ccc(O)c(OC)c2)cc1`, the inhibition result in data set [1], in data set [2], in [6] and in data set [7] was “Active” each time. Also, the outcome in data set [3], in [4], in data set [5], in [8], in data set [9] and in [10] was Active. For the same molecule, the result in data set [11], in data set [14] and in data set [15] was Active. For the same molecule, the IC50 in [12] was more than 10 µM. Besides, the inhibition entry in [12] and in data set [13] was “Dose-dependent effect” in each case.

Take `COc1ccc(C(=O)/C=C/c2cccc(OC)c2OC)cc1`: the inhibition result in data set [1] and in data set [2] was “Active” in each case.

Consider `COc1ccc(C(=O)/C=C/c2ccccc2Cl)cc1`, for which the outcome in data set [3], in data set [4], in data set [5], in [8], in data set [9] and in data set [10] was Active. For the same molecule, the outcome in data set [11], in [14] and in [15] was Active. In addition, the inhibition result in data set [16], in data set [6], in [7], in [21] and in data set [22] was “Active” in each case. Moreover, the inhibition result in data set [17], in data set [18], in data set [19], in [20], in data set [12] and in [13] was “Dose-dependent effect” throughout. The results for the Activity in data set [23], in [24] and in data set [25] were 70%, “Toxic” and “Non-toxic”, respectively. Further, the IC50 in data set [12] is 8.22 µM; in [13], 7.32 µM.

Take `COc1ccc(/C=C/C(=O)c2cc(OC)c(OC)c(OC)c2)c(OC)c1`: the inhibition entry in [1] and in [2] was “Active” throughout.

On to `COc1ccc(C(=O)/C=C/c2c(F)cccc2F)cc1`, for which the result in data set [3] was inactive. The result in [4], in data set [5], in [8], in [9], in [10] and in data set [11] was Active. Also, the outcome in data set [14] and in [15] was Active. Besides, the inhibition entry in [16], in [6], in data set [7], in data set [21] and in data set [22] was “Active” throughout. Besides, the inhibition entry in data set [17], in [18], in data set [20], in data set [12] and in data set [13] was “Dose-dependent effect” each time. Moreover, the Activity in data set [23] is 80%; in data set [24], “Toxic”; in data set [25] it was “Non-toxic”. In addition, the IC50 in [12] came to 5.55 µM; in data set [13], 8.42 µM.

With `COc1ccc(C(=O)/C=C/c2ccccc2Cl)cc1OC`, the inhibition entry in [1] and in [2] was “Active” each time.

For `COc1ccc(/C=C/C(=O)c2ccc(OC)c(OC)c2)c(OC)c1`, the inhibition result in data set [1], in data set [2], in data set [6] and in data set [7] was “Active” throughout. The outcome in data set [3], in data set [4], in [5], in [8], in data set [10] and in data set [11] was Active. For the same molecule, the outcome in data set [14] and in data set [15] was Active. The outcome in [9] was inactive. Besides, the figures for the IC50 in data set [12] and in data set [13] were 5.35 µM and 2.76 µM, respectively. The inhibition result in [12] and in [13] was “Dose-dependent effect” each time.

Consider `COc1cc(/C=C/C(=O)CC(=O)/C=C/c2ccc(O)c(OC)c2)ccc1O`, for which the inhibition result in data set [1] and in [2] was “Active” throughout.

One may read the IC50 as the point on the concentration scale where inhibition reaches its midpoint.
